# MEKK3 PB1 HTS: modulators of MEKK3-MEK5 PB1 binding, primary screen, biochemical, wildtype MEKK3, multiplex bead flow cytometry, Alexa488-MEK5; Mitogen-activated protein kinase kinase kinase 3 (Homo sapiens), Q99759; bead-based flow cytometry, Alexa488-MEK5 binding to MEKK3; actives lie on both sides; 0 = blocked by unlabeled MEK5, 100 = vehicle; binding response (% of control), % at 10 µM; 290,000 compounds, 1.4% hits;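 active = binding response more than 3 SD above or below the average of its plate-row segment, actives on both sides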;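 note: Alexa488 bead fluorescence after subtracting the streptavidin-only scavenger bead signal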
# Target sequence (Q99759 whole entry, looked up): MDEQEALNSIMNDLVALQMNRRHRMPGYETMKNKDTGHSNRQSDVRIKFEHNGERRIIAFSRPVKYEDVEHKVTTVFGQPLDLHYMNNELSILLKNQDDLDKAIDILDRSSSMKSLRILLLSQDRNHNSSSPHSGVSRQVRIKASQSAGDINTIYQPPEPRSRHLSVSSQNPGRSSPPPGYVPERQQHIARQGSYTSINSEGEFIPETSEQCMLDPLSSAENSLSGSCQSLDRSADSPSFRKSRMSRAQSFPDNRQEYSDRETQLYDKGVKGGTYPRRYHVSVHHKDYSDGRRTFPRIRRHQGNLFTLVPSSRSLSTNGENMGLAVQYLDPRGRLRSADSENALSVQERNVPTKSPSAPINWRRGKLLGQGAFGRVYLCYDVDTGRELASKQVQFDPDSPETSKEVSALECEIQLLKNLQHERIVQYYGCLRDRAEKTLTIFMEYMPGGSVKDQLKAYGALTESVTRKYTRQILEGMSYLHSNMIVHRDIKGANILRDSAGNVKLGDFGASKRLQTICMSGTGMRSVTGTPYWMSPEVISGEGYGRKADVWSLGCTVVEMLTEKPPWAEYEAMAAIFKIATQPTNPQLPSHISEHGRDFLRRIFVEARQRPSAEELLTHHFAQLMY
# IMP-1 inhibitor: IMP-1 metallo-beta-lactamase inhibitors, primary screen, biochemical, epi-absorbance readout, Pseudomonas aeruginosa enzyme; metallo-beta-lactamase IMP-1 (Pseudomonas aeruginosa); purified IMP-1, nitrocefin hydrolysis, epi-absorbance fluorescence; inhibition, % at 5.6 µM; 290,000 compounds, 0.45% hits;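 active = inhibition above the mean plus 3 SD of all compounds in the same screening run, cut at about 4.5% in these data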;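 note: 0% = IMP-1 with DMSO and 100% = DMSO wells lacking enzyme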
#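 System: purified recombinant IMP-1 beta-lactamase. Medium: Zinc- and detergent-supplemented HEPES buffer, pH 7.1. Compound: one 5.6 µM dose […]. Schedule: 15 min preincubation plus 25 min reaction at 25 °C. Technique: Epi-absorbance fluorescence, 480 nm excitation, 530 nm emission.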
# MEKK2 mut-MEK5: MEK5 binding signal on mutant MEKK2 PB1, primary screen, biochemical, multiplex bead flow cytometry, Alexa488-MEK5 | 290,000 compounds, 0.35% hits | percent response, % at 10 µM | Alexa488-MEK5 binding to MEKK2 mutant | AID 1530, 2009; in the data active = percent response above about 24%, passing the limit was not always enough
# MEKK2wt PB1 HTS: modulators of MEK5 binding to wildtype MEKK2, primary screen, biochemical, multiplex bead flow cytometry, Alexa488-MEK5. binding response (% of control), % at 10 µM. Mitogen-activated protein kinase kinase kinase 2 (Homo sapiens), Q9Y2U5. 290,000 compounds, 1.1% hits. Alexa488-MEK5 binding to MEKK2 WT; actives lie on both sides; in the data active = binding response below about 67% or above about 130%
# VIM-2 inhibitor: VIM-2 metallo-beta-lactamase inhibitors, primary screen, biochemical, epi-absorbance readout, Pseudomonas aeruginosa enzyme; AID 1527, 2009; inhibition, % at 5.6 µM; purified VIM-2, nitrocefin hydrolysis, epi-absorbance fluorescence; 290,000 compounds, 0.89% hits;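 active = inhibition above the mean of all tested compounds plus 3 SD, cutoff set per screening run, cut at about 7.5% in these data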;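 note: red hydrolysis product quenches plate fluorescence so inhibitors raise well fluorescence; 0% = enzyme with DMSO and 100% = DMSO without enzyme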
# MEKK2wt confirm: modulators of MEK5 binding to wildtype MEKK2, confirmation, biochemical, single concentration, multiplex bead flow cytometry; 5,900 compounds, 2.4% hits; shares compounds with MEKK3 PB1 HTS; Alexa488-MEK5 binding to MEKK2 WT; actives lie on both sides; binding response (% of control), % at 10 µM; in the data active = binding response below about 16% or above about 210%; inactive = in between
# MEKK2mut-MEK5: mutant MEKK2 PB1-MEK5 binding signal retest – biochemical, single concentration, multiplex bead flow cytometry, confirmation; AID 1893, 2009; Alexa488-MEK5 binding to MEKK2 mutant; 5,900 compounds, 2% hits; percent response, % at 10 µM; shares compounds with MEKK3 PB1 HTS; in the data active = percent response mostly above about 71%, no sharp cut-off; inactive = mostly below about 38%;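 note: higher means compound restores mutant binding toward wildtype level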
# MEKK3 confirm: MEKK3 wild-type PB1 binding to MEK5, inhibitors, confirmation, biochemical, bead multiplex flow cytometry, single concentration, wildtype; shares compounds with MEKK3 PB1 HTS; Alexa488-MEK5 binding to MEKK3; hits give low values; binding response (% of control), % at 10 µM; 5,900 compounds, 1.8% hits; AID 1894, 2009;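 active = binding response below 72% of control, or above a set upper limit, though filed actives all read lower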;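 note: 100% = DMSO only wells and 0% = binding blocked by excess unlabeled MEK5; lower values mean stronger disruption of MEK5 binding to MEKK3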
# The depositor's hits bear a star; nt = no result shown; [ ] = another dose, or the depositor's remark. Only some compounds are listed: those with a hit (about 3.4% of all), similar ones and a draw of the others.
SMILES,MEKK3 PB1 HTS,IMP-1 inhibitor,MEKK2 mut-MEK5,MEKK2wt PB1 HTS,VIM-2 inhibitor,MEKK2wt confirm,MEKK2mut-MEK5,MEKK3 confirm
CC1=CC(C)(C)n2c(O)c(N=NC(N)=S)c3c(C)ccc1c32,101,-3,14,107,-2,nt,nt,nt
CCN(CC)c1ccc(C(=O)NC(=S)N2CCN(Cc3ccc4c(c3)OCO4)CC2)cc1,145*,-2,-1,107,-6,101,0,102
CC(C)(C)n1cnc2cc(NCc3ccc(Br)cc3)ccc21,112,-2,20,137*,-3,145,35,105
CCCCN(CCCC)C(=O)C[n+]1cccc(/C=N/O)c1,103,-2,-6,96,-3,nt,nt,nt
CCCn1ncc(CN2CCC(C(=O)Nc3cccc(-c4cccc(F)c4)c3)CC2)c1C,104,2,13,144*,4,128,22,107
Nc1ccc(C23CC4CC(CC(C4)C2)C3)cc1,41*[inhibitor],-2,-16,53,0,96,-3,100
COc1ccc2cnnc(SCC(=O)Nc3ccc(C(=O)O)cc3)c2c1OC,143*,-4,0,111,-1,100,-1,102
Cc1nc(P(=O)(c2ccccc2)c2ccccc2)c(N2CCOCC2)o1,131*,-2,9,123,2,91,-7,94
CCOC(=O)c1cnn(CCOC(=O)C(C)(C)C)c1NC(=O)C(C)(C)C,2.0*[inhibitor],0,-25,0.0*[inhibitor],0,98,-6,101
COc1ccc(N2CCN(C(=O)Cn3cnc4c(cnn4-c4ccc(C)cc4)c3=O)CC2)cc1,129*,-3,1,116,-3,105,-5,100
CCOC(=O)c1nc2ccccc2nc1C,143*,-2,0,108,-4,103,8,102
C=CCN1C(=O)/C(=c2\sc3nc(=O)c(Cc4ccccc4)nn3c2=O)c2ccccc21,95,-1,-2,-4.0*[inhibitor],1,89,-2,91
CCN1CCN(C(=S)Nc2sc(C)c(-c3ccccc3)c2C(=O)OC)CC1,108,0,11,131,0,nt,nt,nt
O=C1CCN(CCc2ccccc2)CCN1[C@H](CSc1ccc(Br)cc1)Cc1ccccc1,118,nt,2,154*,nt,142,36,105
C=CCn1c(COc2ccc(Cl)cc2)nnc1SCC(=O)Nc1ccc(S(N)(=O)=O)cc1,98,-4,-4,98,-5,nt,nt,nt
O=C(Cn1c(=O)c2cccn2c2ccccc21)NCCCN1CCCCC1,95,-1,2,99,-4,nt,nt,nt
O=C(O)c1c2c(nc3ccccc13)/C(=C/c1cccc([N+](=O)[O-])c1)CCC2,101,-2,0,100,1,nt,nt,nt
CN1Cc2sc(N)c(C#N)c2CC1(C)C,88,-3,-14,52*[inhibitor],-2,94,4,88
O=C(Nc1cccc2ccccc12)NC1Cc2ccccc2C1,73*[inhibitor],-3,-10,82,-1,111,3,98
Cc1ccc(-n2cccc2C(=O)NS(=O)(=O)c2ccc(C)cc2)cc1,96,-5,-7,99,-2,nt,nt,nt
Cc1cc(C)c(C#N)c(N2CCCC2)n1,nt,-6,nt,nt,3,nt,nt,nt
